Results gathered from unrelated publications.
Nos2: Nitric oxide synthase, inducible (Nos2, Mus musculus, UniProt P29477)
RET: Proto-oncogene tyrosine-protein kinase receptor Ret (RET, Homo sapiens, UniProt P07949)
BAZ2A bromodomain: Bromodomain adjacent to zinc finger domain protein 2A, bromodomain (BAZ2A, Homo sapiens, UniProt Q9UIF9)
MARK4: MAP/microtubule affinity-regulating kinase 4 (MARK4, Homo sapiens, UniProt Q96L34)
LATS2: Serine/threonine-protein kinase LATS2 (LATS2, Homo sapiens, UniProt Q9NRM7)

The inhibition of O=c1occcc1O is reported as over 40% (Nos2; enzyme activity; inhibitor; 1 mM).
N#Cc1ccc(/C=C/CN(CC[C@H](N)C(=O)O)C[C@H]2O[C@@H](n3cnc4c(N)ncnc43)[C@H](O)[C@@H]2O)cc1 has an activity vs control of 67% (Phenylethanolamine N-methyltransferase (PNMT, Homo sapiens, UniProt P11086); enzyme activity; inhibitor; 10 µM).
Cc1cccc(-n2ncc3c(O)c(C(=O)Nc4ccc(C)cc4F)c(=O)[nH]c32)c1 has a remaining activity of 79% (RET; enzyme activity; inhibitor; radiometric; 10 µM).
CN(C)C1CCN(CC#Cc2nn(C3CCCC3)c3nc(NCc4ccccc4)ncc23)C1 (centres unmarked) has an inhibition of 78% (Tyrosine-protein kinase Lck (LCK, Homo sapiens, UniProt P06239); enzyme activity; inhibitor; FRET; 10 µM).
With O=C(Nc1ccc(NC(=O)c2ccoc2)cc1C(F)(F)F)Nc1ccc(NC(=O)c2ccoc2)cc1C(F)(F)F the remaining activity was 101% (RET; enzyme activity; inhibitor; radiometric; 10 µM).
Cc1cc2c(cc1N1C(=O)c3cccc4c(Cl)ccc(c34)C1=O)n(C)c(=O)n2C gave a ΔTm of 0 °C (BAZ2A bromodomain; thermal stability; DSF; 10 µM).
With Cc1nn(C)c2ncc(C(=O)NC(=O)Nc3ccc(F)c(C(F)(F)F)c3)cc12 the inhibition was under 10% (C5a anaphylatoxin chemotactic receptor 1 (C5AR1, Homo sapiens, UniProt P21730); ligand displacement; radioligand; 10 µM).
CO[C@]1(C(=O)N[C@@H](C)c2ccc(-n3cc(F)cn3)nc2)CC[C@H](c2nc(C)cc(Nc3cc(C)[nH]n3)n2)CC1 has a ΔTm of 11.6 °C (RET; thermal stability; DSF; 10 µM).
For CC(=O)C(Cl)C(C)=O, the inhibition was over 40% (Nos2; enzyme activity; inhibitor; 1 mM).
The remaining activity of Cc1nn(CC(F)(F)F)cc1Nc1ncc(Br)c(NCc2ccc(S(N)(=O)=O)cc2)n1 is reported as 79% (MARK4; enzyme activity; inhibitor; radiometric; 1 µM).
Cn1cnc(Br)c1C1=CN(c2ncnc3[nH]cnc23)CCS1 gave an inhibition of 83.8% (LATS2; enzyme activity; inhibitor; radiometric; 2 µM).
For Oc1ccc(-c2nc(-c3ccncc3)c(-c3ccc(F)cc3)[nH]2)cc1, the ΔTm was 0.16 °C (BAZ2A bromodomain; thermal stability; DSF; 10 µM).
With CN1CCc2cc(Nc3ncc(C4CC4)c(NCCCNC(=O)C4CCC4)n3)ccc2C1 the remaining activity was 3% (MARK4; enzyme activity; inhibitor; radiometric; 1 µM).
COc1cc2ncnc(Nc3ccc(Oc4ccccc4)cc3C)c2cc1OC gave an inhibition of -6% (Tyrosine-protein kinase JAK2, JH1 (JAK2, Homo sapiens, UniProt O60674); enzyme activity; inhibitor; 1 µM).
Cc1ccc(C(=O)Nc2ccc(CN3CCN(C)CC3)c(C(F)(F)F)c2)cc1C#Cc1cnc2cccnn12 gave a remaining signal of 99% (Phosphatidylinositol 5-phosphate 4-kinase type-2 gamma (PIP4K2C, Homo sapiens, UniProt Q8TBX8); cell-free assay; 23.5 nM).
The remaining activity of Cc1ccc2c(=O)c(C(=O)Nc3ccc(C)c(C)c3)cn(CC(=O)NC3CCCC3)c2n1 is reported as 114% (RET; enzyme activity; inhibitor; radiometric; 0.1 µM).
With O=C(CCCCCCCCc1ccc(O)c(O)c1)c1c(O)cccc1O the inhibition was 90.9% (Bifunctional epoxide hydrolase 2 (EPHX2, Homo sapiens, UniProt P34913); enzyme activity; inhibitor; fluorescence; 100 µM).
With O=C(COc1ccc(Cl)cc1C(=O)Nc1ccccc1)Nc1cc(Cl)ccc1-n1cncn1 the remaining activity was 111% (RET; enzyme activity; inhibitor; radiometric; 10 µM).
COc1cc(-c2cc(-c3ccc(N4CCNCC4)cc3)cnc2C)cc(OC)c1OC has an inhibition of 1% (LATS2; enzyme activity; inhibitor; 0.1 µM).
Cc1cnc(Nc2ccc(OCCN3CCCC3)cc2)nc1Nc1cccc(S(=O)(=O)NC(C)(C)C)c1 has a ΔTm of 0.24 °C (Histone-lysine N-methyltransferase ASH1L (ASH1L, Homo sapiens, UniProt Q9NR48); thermal stability; DSF; 10 µM).
C=C(F)[C@@](N)(CCCCN)C(=O)O has a KI (inactivation) of 470 µM (Lysine decarboxylase (Hafnia alvei, UniProt P05033); enzyme activity; inhibitor; absorbance).
O=C(NCc1cccnc1-n1cnc2ccccc21)c1ccc2[nH]c(=O)[nH]c2c1 has a remaining activity of 90.8% (RET; enzyme activity; inhibitor; radiometric; 10 µM).
The remaining signal of Nc1ncnc2occ(-c3ccc(NC(=O)Nc4cc(C(F)(F)F)ccc4F)cc3)c12 is reported as 1.3% (Citron Rho-interacting kinase (CIT, Homo sapiens, UniProt O14578); cell-free assay; inhibitor; 20 µM).
For COCC(=O)Nc1cc(C(=O)N(C)CCc2c(C)n[nH]c2C)c2c(c1)ncn2Cc1ccc(F)cc1, the remaining activity was 117% (RET; enzyme activity; inhibitor; radiometric; 10 µM).
C[S+]([O-])c1ccc(-c2nc(-c3ccncc3)c(-c3ccc(F)cc3)[nH]2)cc1 (centres unmarked) has a ΔTm of -0.19 °C (BAZ2A bromodomain; thermal stability; DSF; 10 µM).
CC(=O)c1cccc(NC(=O)Cc2csc(NC(=O)Nc3cccc(Cl)c3)n2)c1 has a remaining activity of 116% (RET; enzyme activity; inhibitor; radiometric; 0.1 µM).
For CC(C)[C@@H]1NC(=O)[C@@H]2CCCN2C(=O)[C@H](Cc2ccccc2)NC(=O)CSC[C@@H](C(=O)N[C@@H](Cc2ccc(O)cc2)C(N)=O)NC(=O)[C@H](Cc2c[nH]c3ccccc23)NC(=O)[C@H](CCCCN)NC(=O)[C@H](Cc2ccccc2)N(C)C(=O)[C@H](Cc2ccccc2)NC1=O, the ΔTm was 5.83 °C (Stimulator of interferon genes protein (STING1, Homo sapiens, UniProt Q86WV6, H232R); thermal stability; DSF; 200 µM).
With CCOC(=O)N1CCN(c2nc(Nc3ccc(C)cc3)c3nn[nH]c3n2)CC1 the remaining activity was 154% (RET; enzyme activity; inhibitor; radiometric; 10 µM).
The inhibition of O=c1cc(CCl)occ1O is reported as over 40% (Nos2; enzyme activity; inhibitor; 1 mM).
